{"data": "Results gathered from unrelated publications", "Methionyl-tRNA synthetase, putative": "Methionyl-tRNA synthetase, putative (Trypanosoma brucei brucei, UniProt Q38C91)", "PHIP BD2": "PHIP, BD2 (Homo sapiens, UniProt Q8WWQ0)", "ACVR2A": "Activin receptor type-2A (ACVR2A, Homo sapiens, UniProt P27037)", "SETD7": "Histone-lysine N-methyltransferase SETD7 (SETD7, Homo sapiens, UniProt Q8WTS6)", "CDKL3": "Cyclin-dependent kinase-like 3 (CDKL3, Homo sapiens, UniProt Q8IVW4)", "SLC10A2": "Ileal sodium/bile acid cotransporter (SLC10A2, Homo sapiens, UniProt Q12908)", "PIP4K2A": "Phosphatidylinositol 5-phosphate 4-kinase type-2 alpha (PIP4K2A, Homo sapiens, UniProt P48426)"}
{"SMILES": "O=C(Cc1cc(Cl)cc(Cl)c1)N1CCCC(c2nc3cc(Cl)c(Cl)cc3[nH]2)C1 (centres unmarked)", "target": "Methionyl-tRNA synthetase, putative", "assay": "thermal stability, DSF", "setting": "100 µM", "endpoint": "ΔTm", "value": "7 °C"}
{"SMILES": "C[S+]([O-])c1ccc(-c2nc(-c3ccncc3)c(-c3ccc(F)cc3)[nH]2)cc1 (centres unmarked)", "target": "PHIP BD2", "assay": "thermal stability, DSF", "setting": "10 µM", "endpoint": "ΔTm", "value": "1.14 °C"}
{"SMILES": "N#Cc1ccc(/C=C/CN(CC[C@H](N)C(=O)O)C[C@H]2O[C@@H](n3cnc4c(N)ncnc43)[C@H](O)[C@@H]2O)cc1", "target": "Histone-lysine N-methyltransferase SETD2 (SETD2, Homo sapiens, UniProt Q9BYW2)", "assay": "enzyme activity, inhibitor", "setting": "1 µM", "endpoint": "activity vs control", "value": "108%"}
{"SMILES": "CN1CCC2(CC1)NC(=O)c1c(c3ccc(Cl)c(Cl)c3n1C)C2C#N (racemic)", "target": "ACVR2A", "assay": "thermal stability, DSF", "setting": "10 µM", "endpoint": "ΔTm", "value": "0.4 °C"}
{"SMILES": "O=C(O)C1=CC(=C(c2ccc(O)c(C(=O)O)c2)c2ccc(O)c(C(=O)O)c2)C=CC1=O", "target": "SETD7", "assay": "cell-free assay", "setting": "10 µM", "endpoint": "inhibition", "value": "100%"}
{"SMILES": "COc1cc(Cl)c(C(=O)N[C@@H](CN[C@H]2CC[C@@H](N)CC2)Cc2ccc(C#N)cc2)cc1-c1ccc(CN[C@H](C)c2ccc(C)cc2)o1", "target": "CDKL3", "assay": "enzyme activity, inhibitor", "setting": "1 µM", "endpoint": "remaining activity", "value": "95%"}
{"SMILES": "O=c1c(-c2cc(O)c(O)c(O)c2)coc2cc(O)c(O)c(O)c12", "target": "SETD7", "assay": "cell-free assay", "setting": "10 µM", "endpoint": "inhibition", "value": "34%"}
{"SMILES": "Nc1ncnc2occ(-c3ccc(NC(=O)Nc4cc(C(F)(F)F)ccc4F)cc3)c12", "target": "CDKL3", "assay": "cell-free assay", "setting": "20 µM", "endpoint": "remaining signal", "value": "0.8%"}
{"SMILES": "CSc1ccc2c(c1)N(CCC1CCCCN1C)c1ccccc1S2 (centres unmarked)", "target": "SLC10A2", "assay": "transporter uptake, inhibitor, radiometric", "setting": "1 mM", "endpoint": "inhibition", "value": "97.1%"}
{"SMILES": "Cc1ccc(NC(=O)c2ccc(C)c(C(F)(F)F)c2)cc1C#Cc1nn(C2CCC(O)CC2)c2ncnc(N)c12 (centres unmarked)", "target": "PIP4K2A", "assay": "cell-free assay, inhibitor", "setting": "10 µM", "endpoint": "remaining signal", "value": "100%"}
{"SMILES": "Cn1c2c(c3ccc(Cl)c(Cl)c31)C(C#N)C1(CCNCC1)NC2=O (racemic)", "target": "ACVR2A", "assay": "thermal stability, DSF", "setting": "10 µM", "endpoint": "ΔTm", "value": "0 °C"}
{"SMILES": "Oc1ccc(-c2nc(-c3ccncc3)c(-c3ccc(F)cc3)[nH]2)cc1", "target": "Bromodomain-containing protein 9 (BRD9, Homo sapiens, UniProt Q9H8M2)", "assay": "thermal stability, DSF", "setting": "10 µM", "endpoint": "ΔTm", "value": "0.31 °C"}
{"SMILES": "Cc1cnc(NC2CCOCC2)nc1-n1cnc(C(=O)NC(CN)c2cc(F)cc(Cl)c2)c1 (centres unmarked)", "target": "PIP4K2A", "assay": "enzyme activity, inhibitor, radiometric", "setting": "1 µM", "endpoint": "remaining activity", "value": "102%"}
{"SMILES": "CC(=O)N[C@H]1CSSC[C@@H](C(=O)N[C@@H](Cc2c[nH]c3ccccc23)C(N)=O)NC(=O)[C@H](Cc2ccccc2)NC(=O)[C@H](CCCNC(=N)N)NC1=O", "target": "Melanocortin receptor 5 (MC5R, Homo sapiens, UniProt P33032)", "assay": "cAMP, agonist", "system": "HEK293", "setting": "3 min", "endpoint": "Emax", "value": "0%"}
{"SMILES": "C[C@@H]1C[C@H]2[C@@H]3CCC4=CC(=O)C=C[C@]4(C)[C@@]3(F)[C@@H](O)C[C@]2(C)[C@@]1(O)C(=O)CO", "target": "SLC10A2", "assay": "transporter uptake, inhibitor, radiometric", "setting": "1 mM", "endpoint": "inhibition", "value": "< 10%"}
{"SMILES": "Cc1cnc(Nc2ccc(OCCN3CCCC3)cc2)nc1Nc1cccc(S(=O)(=O)NC(C)(C)C)c1", "target": "PHIP BD2", "assay": "thermal stability, DSF", "setting": "10 µM", "endpoint": "ΔTm", "value": "0.6 °C"}
{"SMILES": "Cc1ccc(C(=O)Nc2ccc(CN3CCN(C)CC3)c(C(F)(F)F)c2)cc1C#Cc1cnc2cccnn12", "target": "CDKL3", "assay": "enzyme activity", "setting": "23.5 nM", "endpoint": "remaining activity", "value": "26%"}
{"SMILES": "O=C(Cc1cc(Cl)cc(Cl)c1)N1CCCC(c2nc3cc(F)ccc3[nH]2)C1 (centres unmarked)", "target": "Methionyl-tRNA synthetase, putative", "assay": "thermal stability, DSF", "setting": "100 µM", "endpoint": "ΔTm", "value": "8 °C"}
{"SMILES": "CC(C(=O)O)c1cccc(C(=O)c2ccccc2)c1 (centres unmarked)", "target": "SLC10A2", "assay": "transporter uptake, inhibitor, radiometric", "setting": "1 mM", "endpoint": "inhibition", "value": "44%"}
{"SMILES": "COC(=O)c1ccc(N2CCN(C)CC2)c(NC(=O)c2cccc(OC)c2)c1", "target": "WD repeat-containing protein 5 (WDR5, Homo sapiens, UniProt P61964)", "assay": "thermal stability, DSF", "setting": "100 µM", "endpoint": "ΔTm", "value": "8.4 °C"}
